High-throughput results (PubChem)
MT1-MMP act inh: MT1-MMP (human) activation inhibition | P50281 | HT1080 RFP-PRO-GFP cells, GFP/RFP ratio fluorescence, overnight; percent of plate control window, DMSO zero | GFP/RFP ratio change, % at 20 µM | hit rate 0.061% among 360,000;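 active = GFP/RFP ratio change of at least 30% with cell ATP level not reduced by more than half and red fluorescence within 50% of control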
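Assay system: HT1080 RFP-PRO-GFP cells | Dosing: 20 µM single dose, 1% DMSO | Incubation: Cells overnight before dosing, compound overnight, 37 °C, 5% CO2 | Evaluation: GFP/RFP fluorescence ratio | Control set: DMSO-only wells and HT1080 RFP-L50D-GFP cell wells as references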
Rin1 Abl inh: human Rin1-Abl interaction inhibition; P00519+Q13671; TR-FRET Rin1/Abl binding, biochemical; inhibition, % at 7.35 µM; hit rate 0.4% among 360,000; AID 588664; in the data active = inhibition above about 5%, passing the limit was not always enough
Target sequence (P00519 whole entry, looked up): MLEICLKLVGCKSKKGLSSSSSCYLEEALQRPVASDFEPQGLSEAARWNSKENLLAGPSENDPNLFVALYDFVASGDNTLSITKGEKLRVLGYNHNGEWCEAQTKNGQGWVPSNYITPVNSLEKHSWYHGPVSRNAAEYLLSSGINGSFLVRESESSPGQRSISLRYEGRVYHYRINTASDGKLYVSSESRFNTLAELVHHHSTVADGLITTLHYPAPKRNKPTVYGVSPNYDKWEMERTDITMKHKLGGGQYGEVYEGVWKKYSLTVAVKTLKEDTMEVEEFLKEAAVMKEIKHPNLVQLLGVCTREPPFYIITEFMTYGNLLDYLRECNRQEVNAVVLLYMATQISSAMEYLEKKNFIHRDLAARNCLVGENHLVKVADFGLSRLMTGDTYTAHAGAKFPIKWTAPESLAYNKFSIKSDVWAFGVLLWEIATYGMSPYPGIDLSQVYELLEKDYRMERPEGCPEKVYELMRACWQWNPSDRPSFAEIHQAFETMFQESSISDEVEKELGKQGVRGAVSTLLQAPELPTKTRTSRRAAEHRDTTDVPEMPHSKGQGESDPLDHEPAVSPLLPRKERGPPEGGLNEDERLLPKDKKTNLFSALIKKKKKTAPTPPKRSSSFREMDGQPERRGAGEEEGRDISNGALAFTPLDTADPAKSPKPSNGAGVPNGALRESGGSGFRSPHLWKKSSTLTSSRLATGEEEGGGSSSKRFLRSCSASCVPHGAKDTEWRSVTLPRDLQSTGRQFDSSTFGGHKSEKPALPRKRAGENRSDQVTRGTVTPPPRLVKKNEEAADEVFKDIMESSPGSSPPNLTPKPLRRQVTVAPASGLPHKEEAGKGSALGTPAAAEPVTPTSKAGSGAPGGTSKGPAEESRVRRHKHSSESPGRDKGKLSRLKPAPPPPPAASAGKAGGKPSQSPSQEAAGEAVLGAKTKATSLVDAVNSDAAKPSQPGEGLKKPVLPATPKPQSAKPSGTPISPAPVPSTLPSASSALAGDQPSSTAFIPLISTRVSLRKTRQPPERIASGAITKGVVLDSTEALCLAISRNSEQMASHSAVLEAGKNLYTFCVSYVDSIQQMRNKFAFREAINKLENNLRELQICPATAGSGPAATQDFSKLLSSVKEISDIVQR
Target sequence (Q13671 whole entry, looked up): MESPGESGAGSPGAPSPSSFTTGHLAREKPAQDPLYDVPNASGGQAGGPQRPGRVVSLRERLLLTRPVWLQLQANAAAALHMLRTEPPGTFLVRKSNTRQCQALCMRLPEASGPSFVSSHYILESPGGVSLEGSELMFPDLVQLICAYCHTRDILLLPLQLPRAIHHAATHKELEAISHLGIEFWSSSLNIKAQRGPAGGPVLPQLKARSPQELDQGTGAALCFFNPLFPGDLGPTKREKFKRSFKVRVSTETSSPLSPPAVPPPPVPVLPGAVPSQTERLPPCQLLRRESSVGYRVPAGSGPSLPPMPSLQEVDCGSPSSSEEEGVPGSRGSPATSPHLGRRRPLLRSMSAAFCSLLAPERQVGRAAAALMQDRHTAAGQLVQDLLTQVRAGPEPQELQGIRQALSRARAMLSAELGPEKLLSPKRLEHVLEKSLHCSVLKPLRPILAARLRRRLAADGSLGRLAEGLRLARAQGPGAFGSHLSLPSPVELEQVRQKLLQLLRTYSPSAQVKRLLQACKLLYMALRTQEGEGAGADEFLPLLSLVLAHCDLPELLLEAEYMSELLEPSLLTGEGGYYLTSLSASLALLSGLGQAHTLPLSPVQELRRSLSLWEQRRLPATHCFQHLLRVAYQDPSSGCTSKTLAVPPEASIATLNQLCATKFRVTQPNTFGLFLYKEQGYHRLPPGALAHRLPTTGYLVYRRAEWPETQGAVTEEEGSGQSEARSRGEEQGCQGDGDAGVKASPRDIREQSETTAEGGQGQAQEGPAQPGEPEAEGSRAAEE
SKN-1 inh: blocks SKN-1 activity in C. elegans; C. elegans VP596 Pgst-4::GFP/RFP ratio, acrylamide-induced, 24 h; inhibition, % at 21.8 µM; hit rate 0.49% among 360,000;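 active = interference check ratio from 0.5 to 1.5 plus GFP to RFP signal ratio inhibition reaching or exceeding a fixed threshold, cut at about 30% in these data, passing the limit was not always enough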
Tb MetRS inh: blocks T. brucei methionyl-tRNA synthetase activity. purified T. brucei MetRS, ATP depletion, Kinase-Glo luminescence. inhibition, % at 11.9 µM. hit rate 0.4% among 360,000. AID 624268;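 active = inhibition above a per-plate cutoff of the control wells' mean inhibition plus 3 SD, cut at about 5.5% in these data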
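System: purified T. brucei MetRS enzyme / Detection: Kinase-Glo luciferase luminescence reporting remaining unconsumed ATP / Medium: HEPES buffer with MgCl2, KCl, DTT, spermine, BSA, pyrophosphatase / Replication: singlicate, one well per compound / Evaluation: percent inhibition relative to median high and low control wells / Schedule: 2 h aminoacylation at 25 °C after 15 min preincubation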
Arr AP2 block: blocks beta-arrestin peptide binding to AP2 adaptin; hit rate 0.31% among 340,000; inhibition, % at 10 µM; FITC-arrestin peptide / GST-AP2 beads, flow cytometry; AP2 beta2 appendage carries R879A mutation;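 active = inhibition above a set limit, near 3 SD of compounds lacking own fluorescence, cut at about 54% in these data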
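System: GST-AP2 R879A bound to glutathione beads, E. coli-expressed. Also added: 50 nM FITC-arrestin peptide. Schedule: compound with beads 12 min RT, then probe 1 h RT. Signal: bead flow cytometry, FITC channel. Read-out basis: percent response.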
Rin1-Abl confirm: Rin1-Abl interaction inhibition confirmation; shares compounds with Rin1 Abl inh; TR-FRET Rin1-Abl binding, purified proteins; inhibition, % at 7.35 µM; hit rate 49% among 1,300; AID 602124
GFP quench: GFP fluorescence interference artifact; shares compounds with Rin1 Abl inh; inhibitors/quenchers counterscreen; inhibition, % at 6.75 µM; hit rate 8.5% among 1,300;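 also: ABL1-eGFP fusion protein alone without its partner RIN1-SBP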
GFP quench dose: counter-screen for Rin1-Abl inhibitors: GFP quenchers, dose response. shares compounds with Rin1 Abl inh. GFP fluorescence interference/quenching counterscreen. IC50, µM. 230 tested, under 10 active; call rule not given here;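 also: ABL1-eGFP fusion protein alone without its RIN1 binding partner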
Large screens that a line does not name were inactive (follow-up assays come after a bar, where shown). An excerpt weighted towards active compounds, which were near 1.6% of everything screened. Rule as the data show it, unless noted: active = inhibition above about 6.5%; inactive = the rest.

O=C(CN1CCCC1c1ccc2c(c1)OCCO2)NC(=O)Nc1ccccc1 (stereo not given)	none (no result: MT1-MMP act inh)
O=C(Nc1ccc2c(c1)OCO2)c1ccc[n+]([O-])c1	Rin1 Abl inh 5.0 | Rin1-Abl confirm inactive | GFP quench inactive
COc1ccc(S(=O)(=O)N(C)C[C@H]2Oc3ccc(NS(=O)(=O)c4ccc(F)cc4)cc3C(=O)N([C@H](C)CO)C[C@@H]2C)cc1	none
O=C(/C=C/c1cccc(Cl)c1)OCc1cn2cc(Cl)ccc2n1	none
CCOC(=O)c1ccc(NC(=O)COc2ccccc2CNCCc2ccccc2)cc1	Rin1 Abl inh 19 | Rin1-Abl confirm 24 | GFP quench inactive | GFP quench dose inactive
O=C(Nc1nnc(CCc2ccccc2)s1)c1ccccc1F	none
COC(=O)CCC(=O)OC1(C)C(=O)C2=CN(Cc3ccc(OC)cc3)C(c3ccc(OC)cc3)=CC2=C(Br)C1=O (stereo not given)	none
COc1cccc(NC(=O)CN(C)C(=O)CNC(=O)c2ccc(Oc3ccccc3)cc2)c1	none
COc1ccc(-c2cc(C(=O)NCc3ccc(C(F)(F)F)cc3)[nH]n2)c(C)c1	none (no result: Arr AP2 block)
O=C(NCC1CCCO1)c1ccc2c(c1)C(=O)N(c1cccc([N+](=O)[O-])c1)C2=O (stereo not given)	none
COc1cccc(Cn2nnc(C(=O)NCc3ccc4c(c3)OCO4)c2N)c1	Rin1 Abl inh 9.1 | Rin1-Abl confirm 7.3 | GFP quench inactive
CN=c1scc(-c2ccccc2F)n1/N=C/c1ccc(O)c(O)c1O	Rin1 Abl inh 6.3 | Rin1-Abl confirm 8.8 | GFP quench 6.7
CCOC(=O)C1CCCN(CC(O)COCc2ccc3c(c2)OCO3)C1 (stereo not given)	Rin1 Abl inh 6.4 | Rin1-Abl confirm inactive | GFP quench inactive
Cc1cc(C)n(CC(O)COc2ccc(Cl)cc2Cl)n1 (stereo not given)	none
COc1cccc(/C=C/C(=O)NCc2cn3cc(Cl)ccc3n2)c1	Rin1 Abl inh 5.2 (no result: MT1-MMP act inh) | Rin1-Abl confirm inactive | GFP quench inactive
C/C(=N\OCc1ccccc1C#N)c1cc2ccccc2o1	none
COc1ccccc1CNC(=O)Nc1nc(C(N)Cc2ccc(Cl)cc2)cs1 (stereo not given)	none (no result: Arr AP2 block)
CCCCC(=O)C1CCN(Cc2ccccc2)CC1	Rin1 Abl inh 11 | Rin1-Abl confirm 17 | GFP quench inactive | GFP quench dose inactive
Cc1ccnc(NC(c2ccccc2O)c2oc(CO)cc(=O)c2O)c1 (stereo not given)	Rin1 Abl inh 27 | Rin1-Abl confirm 9.8 | GFP quench inactive
CCCN(C(=O)C1CCCN(c2ncnc3c2nc2n3CCCCC2)C1)c1ccc(F)cc1 (stereo not given)	Rin1 Abl inh 8.5 | Rin1-Abl confirm inactive | GFP quench inactive
CC1(C2CC2)NC(=O)N(CC(=O)N2CCN(c3cccc(C(F)(F)F)c3)CC2)C1=O (stereo not given)	Rin1 Abl inh 8.6 | Rin1-Abl confirm inactive | GFP quench inactive
CNS(=O)(=O)c1ccc(CNC[C@H]2O[C@@H](n3cc(C)c(=O)[nH]c3=O)C[C@@H]2O)cc1	none (no result: Arr AP2 block)
O=C(Nc1ccc(C(=O)O)cc1)/C(=C\c1ccccc1)NC(=O)c1ccco1	Rin1 Abl inh 8.6 | Rin1-Abl confirm inactive | GFP quench inactive
COc1ccc(-c2ccnc3c(C(=O)O)cnn23)cc1	Rin1 Abl inh 9.6 | Rin1-Abl confirm inactive | GFP quench inactive
O=C(Cc1ccccc1)Nc1nnc(-c2cccs2)s1	Rin1 Abl inh 9.4 | Rin1-Abl confirm inactive | GFP quench inactive
CC(=O)NN1C(=O)/C(=C/c2ccc(Br)o2)SC1=S	Rin1 Abl inh 6.5 | Rin1-Abl confirm inactive | GFP quench inactive
CC(=O)Nc1ccc(S(=O)(=O)N(C)CC(=O)N/N=C/c2cccs2)cc1	none
